Series [1] in a line: Half life in rat administered with 10 mg/kg, iv. It counts as ADME, organism-based. Also noted: dose 10 mg/kg, route intravenous. Conditions: in vivo. In outline:
(§1)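 Rat pharmacokinetics with intravenous and oral dosing at the stated doses (mg/kg). Half-lives determined for iv and po routes; clearance (ml/min/kg), steady-state volume of distribution (l/kg) and oral bioavailability (%) derived.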

Series [2] in a line: Oral bioavailability in rat at 10 mg/kg. It counts as ADME, organism-based. The settings on record: in vivo. In outline: as §1
Series [3] is described as follows: Half life in rat administered with 10 mg/kg, po. Also noted: dose 10 mg/kg, route oral. The settings on record: in vivo. The series is classed as ADME, organism-based. In outline:
as §1

In a further series the target is Prothrombin (Homo sapiens, UniProt P00734). As to the kind of experiment: Binding affinity to thrombin.
Series [4] concerns the target Coagulation factor VII/tissue factor (Homo sapiens, UniProt P08709). As to the kind of experiment: Binding affinity to FVIIa/TF. It counts as protein-complex assay.
Series [5] deals with T1, Coagulation factor X (Homo sapiens, UniProt P00742). As to the kind of experiment: Binding affinity to FXa.
For another series, the species on record is Homo sapiens. The experiment in a line: Ratio of activated partial thromboplastin time against prothrombin time (aPTT/PT). It counts as functional.
Series [6] deals with Coagulation factor VII/tissue factor (Homo sapiens) (UniProt P08709+P13726). Conditions: Plasma.
Series [7] concerns the target T1, Coagulation factor X. As to the kind of experiment: Activated partial thromboplastin time. It counts as functional. In a few lines:
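Human citrated plasma spiked with at least six inhibitor concentrations; intrinsic-pathway clotting started with Actin FS (ellagic acid in soy phosphatides). Clotting time read by turbidity. Concentration doubling control clotting time (EC50) obtained by fitting data to exponential regression.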

The next series addresses Trypsin (Homo sapiens, UniProt P07477+P07478+P35030). The experiment in a line: Binding affinity to trypsin. It counts as protein assay.
Series [8] in a line: Half life in rat administered with 10.3 mg/kg, po. It counts as ADME, organism-based. On the set-up: dose 10.3 mg/kg, route oral. Conditions: in vivo.
A short description of series [9]: Oral bioavailability in rat at 10.3 mg/kg. The series is classed as ADME, organism-based. The settings on record: in vivo.
Series [10] is described as follows: Volume of distribution in rat at 6.1 mg/kg. The settings on record: in vivo, read-out: Vdss. On the set-up: dose 6.1 mg/kg. The series is classed as ADME, organism-based. In outline:
as §1

Series [11] is described as follows: Oral bioavailability in rat at 6.1 mg/kg. It counts as ADME, organism-based. The settings on record: in vivo. In a few lines:
as §1

A short description of series [12]: Clearance in rat at 6.1 mg/kg. The series is classed as ADME, organism-based. Also noted: dose 6.1 mg/kg. Conditions: in vivo. In a few lines:
as §1

A short description of series [13]: Half life in rat administered with 6.1 mg/kg, iv. It counts as ADME, organism-based. On the set-up: dose 6.1 mg/kg, route intravenous. Conditions: in vivo. In a few lines:
as §1

Series [14] can be described thus: Clearance in rat at 3 mg/kg. Conditions: in vivo. It counts as ADME, organism-based. Also noted: dose 3 mg/kg. In a few lines:
as §1

Series [15] in a line: Volume of distribution in rat at 3 mg/kg. It counts as ADME, organism-based. The settings on record: in vivo, read-out: Vdss. Also noted: dose 3 mg/kg. In outline: as §1
The nature of series [16]: Half life in rat administered with 3 mg/kg, iv. Also noted: dose 3 mg/kg, route intravenous. The series is classed as ADME, organism-based. The settings on record: in vivo. In outline:
as §1

In general, half-life refers to the time needed for the level to fall by half in the phase considered. Low values mean rapid decline, high ones slow decline. As a reminder, the bioavailability is dose-corrected exposure relative to a reference, in per cent. A lower bioavailability goes with little systemic uptake. The Ki is the equilibrium dissociation constant of an inhibitor or competing ligand from its target. A high value points to a looser hold on the target. For orientation: clearance means the volume of plasma or blood freed of the substance per unit of time. Higher therefore signals efficient removal.

T1 sequence (P00742 41-179 limits assumed): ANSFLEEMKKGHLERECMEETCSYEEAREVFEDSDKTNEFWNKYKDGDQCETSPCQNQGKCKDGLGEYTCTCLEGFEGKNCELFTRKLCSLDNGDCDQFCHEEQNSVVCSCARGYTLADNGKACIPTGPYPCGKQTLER
T1 sequence (P00742 235-488 limits assumed): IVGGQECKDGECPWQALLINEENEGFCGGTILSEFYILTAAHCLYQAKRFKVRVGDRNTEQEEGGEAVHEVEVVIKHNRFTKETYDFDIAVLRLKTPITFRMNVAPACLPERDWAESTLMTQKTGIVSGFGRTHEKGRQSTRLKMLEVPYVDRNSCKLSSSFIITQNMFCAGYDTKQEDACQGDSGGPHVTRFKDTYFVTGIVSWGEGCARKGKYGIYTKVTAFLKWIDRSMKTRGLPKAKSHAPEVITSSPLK
Coagulation factor VII/tissue factor, sequence (P08709 61-212 limits assumed): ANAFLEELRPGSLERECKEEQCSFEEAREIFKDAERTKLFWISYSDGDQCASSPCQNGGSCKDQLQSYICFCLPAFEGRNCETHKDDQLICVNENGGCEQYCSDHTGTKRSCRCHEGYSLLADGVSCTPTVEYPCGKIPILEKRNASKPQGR
Coagulation factor VII/tissue factor, sequence (P08709 213-466 limits assumed): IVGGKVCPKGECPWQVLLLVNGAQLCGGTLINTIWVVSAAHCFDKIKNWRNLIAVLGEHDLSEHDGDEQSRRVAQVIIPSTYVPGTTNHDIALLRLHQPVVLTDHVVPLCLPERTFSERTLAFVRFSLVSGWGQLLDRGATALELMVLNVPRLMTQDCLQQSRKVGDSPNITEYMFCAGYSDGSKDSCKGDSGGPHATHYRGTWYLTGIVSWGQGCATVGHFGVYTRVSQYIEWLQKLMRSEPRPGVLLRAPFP
Coagulation factor VII/tissue factor, sequence (P13726 33-295 partner limits assumed): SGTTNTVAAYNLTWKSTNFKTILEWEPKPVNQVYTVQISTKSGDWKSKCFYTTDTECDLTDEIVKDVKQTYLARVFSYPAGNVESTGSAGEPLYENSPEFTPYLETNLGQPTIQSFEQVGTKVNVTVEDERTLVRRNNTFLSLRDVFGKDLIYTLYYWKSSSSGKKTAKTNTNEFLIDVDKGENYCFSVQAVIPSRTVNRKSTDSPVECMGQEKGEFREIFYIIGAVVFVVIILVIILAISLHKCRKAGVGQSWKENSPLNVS

Turning to `CCOC(=O)C(Nc1ccc(C(=N)NO)cc1)c1cc(OCC)cc(OCC)c1` (stereo unspecified), the half-life in series [1] is 3.5 h; in series [3], 4.8 h. Further, in [2], the bioavailability came out at 100%.
`CCOc1cc(OC2CCOCC2)cc(C(Nc2ccc(C(=N)N)cc2)C(=O)O)c1` (stereo unspecified): the inhibition constant Ki at Prothrombin was more than 6600 nM; in series [4], 140 nM; on Coagulation factor X [5], 2900 nM; on Trypsin it was 7000 nM. In addition, the Ratio in the series filed under Homo sapiens was 4.1. The molecule also came in with a 2PT in [6] of 4.8 µM. For the same molecule, the 2aPTT on Coagulation factor X [7] is 19.8 µM.
Consider `CCOc1cc(O[C@@H]2CCOC2)cc(C(Nc2ccc(C(=N)N)cc2)C(=O)O)c1` (stereo partly specified), for which the Ki at Prothrombin worked out at 11300 nM; on Coagulation factor X [5] it was 9100 nM; on Trypsin, 9900 nM. At Coagulation factor X [7], this molecule yielded a 2aPTT of 51.7 µM.
With `CCOc1cc(C(Nc2ccc(C(=N)N)cc2)C(=O)O)ccc1OCc1ccccc1` (stereo unspecified), the Ki on Prothrombin stood at 85 nM; in series [4] it was 28 nM; at Coagulation factor X [5] it was 790 nM; on Trypsin, 1000 nM. This molecule yielded a 2PT in series [6] of 8.8 µM.
As for `CCOc1cc(-c2cccnc2)cc(C(Nc2ccc(C(=N)N)cc2)C(=O)O)c1` (stereo unspecified), the inhibition constant (Ki) at Prothrombin is 10200 nM; in [4], 510 nM; at Coagulation factor X [5], 2200 nM; at Trypsin, 8000 nM. In the series filed under Homo sapiens, the Ratio is 4.9. The same molecule yielded a 2PT in series [6] of 11.8 µM. Also, the 2aPTT on Coagulation factor X [7] worked out at 57.6 µM.
Consider `C#Cc1cc(O[C@H]2CCOC2)cc(C(Nc2ccc(C(=N)N)cc2)C(=O)O)c1` (stereo partly specified), for which the inhibition constant (Ki) on Prothrombin worked out at 9500 nM; in series [4], 65 nM; on Coagulation factor X [5], 2600 nM; at Trypsin, 5400 nM. In addition, the Ratio in the series filed under Homo sapiens was 3. The molecule further gave a 2PT in series [6] of 4.3 µM. Moreover, the 2aPTT at Coagulation factor X [7] turned out to be 12.9 µM.
Turning to `CCOc1cc(O[C@H]2CCOC2)cc([C@@H](Nc2ccc(C(=N)N)cc2)C(=O)O)c1`, the figures for the Ki at Prothrombin, at Coagulation factor X [5] and at Trypsin were 4600 nM, 1500 nM and 4500 nM, respectively. Moreover, on Coagulation factor X [7], the 2aPTT is 10.3 µM.
`CCOc1cc(OCC)cc(C(Nc2ccc(C(=N)NO)cc2)C(=O)O)c1` (stereo unspecified) had a half-life in series [8] of 5 h. The same molecule yielded a bioavailability in series [9] of 30%.
For `CCOc1cc(OC2CCN(C)CC2)cc(C(Nc2ccc(C(=N)N)cc2)C(=O)O)c1` (stereo unspecified), the figures for the Ki on Prothrombin, at Coagulation factor X [5] and on Trypsin were 9900 nM, 1600 nM and 8600 nM, respectively. The molecule also yielded a 2aPTT on Coagulation factor X [7] of 22.3 µM.
On to `CCc1cc(OC2CCOCC2)cc(C(Nc2ccc(C(=N)N)cc2)C(=O)O)c1` (stereo unspecified), for which the figures for the Ki at Prothrombin, on Coagulation factor X [5] and at Trypsin were 1600 nM, more than 7500 nM and 4800 nM, respectively. The molecule also had a 2aPTT at Coagulation factor X [7] of 15.6 µM.
On to `C#Cc1cc(O[C@@H]2CCOC2)cc(C(Nc2ccc(C(=N)N)cc2)C(=O)O)c1` (stereo partly specified), for which the Ki at Prothrombin was 8800 nM; in series [4], 129 nM; on Coagulation factor X [5], 15300 nM; at Trypsin, 6600 nM. For the same molecule, the Ratio in the series listed under Homo sapiens turned out to be 3.7. In addition, in [6], the 2PT was 9.1 µM. On Coagulation factor X [7], this molecule returned a 2aPTT of 34 µM.
Regarding `CCOc1cc(O[C@H]2CC[C@H](O)CC2)cc(C(Nc2ccc(C(=N)N)cc2)C(=O)O)c1` (stereo partly specified), the inhibition constant (Ki) on Prothrombin was determined as 5500 nM; in series [4] it was 110 nM; on Coagulation factor X [5], 12200 nM; on Trypsin it was 4000 nM. In the series listed under Homo sapiens, the Ratio came out at 5.4. The molecule also gave a 2PT in series [6] of 5.4 µM. On Coagulation factor X [7], the 2aPTT was found to be 29.4 µM.
As to `CCOc1cc(OCC)cc(C(Nc2ccc(C(=N)N)cc2)C(=O)O)c1` (stereo unspecified), in [10], the Vd is 0.3 L/kg. The same molecule came in with a bioavailability in [11] of 2%. The Ki on Prothrombin was more than 35000 nM; on Coagulation factor X [5], 5600 nM; at Trypsin it was 16900 nM. The same molecule showed a clearance in series [12] of 2.6 mL/min/kg. In [13], this molecule gave a half-life of 2.9 h.
Turning to `CCOC(=O)C(Nc1ccc(C(=N)NO)cc1)c1cc(OCC)cc(O[C@H]2CCOC2)c1` (stereo partly specified), the half-life is 0.9 h in [1] and 4.1 h in series [3]. The bioavailability in series [2] stood at 15%.
`CCOc1cc(O[C@H]2CCOC2)cc(C(Nc2ccc(C(=N)N)cc2)C(=O)O)c1` (stereo partly specified) came in with a clearance in series [14] of 5.7 mL/min/kg. The Ki on Prothrombin stood at 8600 nM; at Coagulation factor X [5] it was 2300 nM; at Trypsin it was 7300 nM. Further, in [15], the Vd amounted to 0.5 L/kg. For the same molecule, on Coagulation factor X [7], the 2aPTT is 17.2 µM. The molecule further showed a half-life in series [16] of 1.4 h.
As to `CCOc1cc(-c2ccccc2)cc(C(Nc2ccc(C(=N)N)cc2)C(=O)O)c1` (stereo unspecified), the Ki at Prothrombin is 7300 nM; in [4] it was 130 nM; at Coagulation factor X [5], 1400 nM; at Trypsin, more than 68000 nM. The Ratio in the series filed under Homo sapiens worked out at 2. In series [6], this molecule came in with a 2PT of 35.6 µM. On Coagulation factor X [7], this molecule yielded a 2aPTT of 69.9 µM.
On to `C#Cc1cc(OC2CCOCC2)cc(C(Nc2ccc(C(=N)N)cc2)C(=O)O)c1` (stereo unspecified), for which the inhibition constant Ki turned out to be 4700 nM at Prothrombin, 38 nM in [4], 2900 nM at Coagulation factor X [5] and 1900 nM at Trypsin. For the same molecule, the Ratio in the series listed under Homo sapiens was 4.2. The molecule further came in with a 2PT in [6] of 3.4 µM. Also, the 2aPTT at Coagulation factor X [7] came to 14.3 µM.
For the molecule `CCOc1cc(OC2CCN(S(C)(=O)=O)CC2)cc(C(Nc2ccc(C(=N)N)cc2)C(=O)O)c1` (stereo unspecified), the inhibition constant Ki on Prothrombin was more than 3500 nM; in series [4], 180 nM; at Coagulation factor X [5], 4400 nM; on Trypsin it was 3500 nM. In addition, in the series listed under Homo sapiens, the Ratio amounted to 5.6. In addition, the 2PT in [6] was 4.8 µM. At Coagulation factor X [7], the 2aPTT worked out at 26.9 µM.
With `COc1cc(C(Nc2ccc(C(=N)N)cc2)C(=O)O)ccc1OCc1ccccc1` (stereo unspecified), the inhibition constant Ki on Prothrombin stood at 74 nM; in series [4] it was 61 nM; on Coagulation factor X [5], 730 nM; at Trypsin, 310 nM. The same molecule showed a 2PT in series [6] of 11.9 µM.
For the molecule `C=Cc1cc(OC2CCOCC2)cc(C(Nc2ccc(C(=N)N)cc2)C(=O)O)c1` (stereo unspecified), the inhibition constant Ki at Prothrombin was 2900 nM; in series [4], 69 nM; at Coagulation factor X [5] it was 13300 nM; on Trypsin it was 8700 nM. Besides, the Ratio in the series listed under Homo sapiens was found to be 4. Moreover, the 2PT in [6] was determined as 5.9 µM. Moreover, the 2aPTT at Coagulation factor X [7] came to 23.7 µM.

The record behind these values is ChEMBL document CHEMBL1141948, “Selective and orally bioavailable phenylglycine tissue factor/factor VIIa inhibitors” (Bioorg Med Chem Lett, 2005).
